# PolyA inhibitor = polyadenylation inhibitors in yeast reporter cells, primary screen, luminescence, S. cerevisiae; AID 1875, 2009; activity score, % at 12 µM; S. cerevisiae SKY197-pL101 polyadenylation reporter, beta-gal luminescence; efflux-impaired pdr1/pdr3 knockout yeast; score 100 = 6 SD above DMSO; 300,000 compounds, 0.02% hits;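 active = lowest replicate activity score at least 50, where 100 means six control SD above control mean; inconclusive = lowest score under 50 but half or more replicates reach 50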;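 note: yeast exposed to compound for 9 h at 30 °C; higher score means more reporter readthrough which indicates perturbed polyadenylation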
# HDAC3 inhib = HDAC3 deacetylase inhibitors, primary screen, biochemical, fluorescence, cell-free homogeneous; AID 2718, 2010; Histone deacetylase 3 (Homo sapiens), O15379; recombinant HDAC3, fluorogenic peptide/trypsin coupled; inhibition, % at 8.3 µM; 320,000 compounds, 0.15% hits; in the data active = inhibition above about 26%, passing the limit was not always enough; inconclusive = no clear call, values can overlap the other calls
# Target sequence (O15379 whole entry, looked up): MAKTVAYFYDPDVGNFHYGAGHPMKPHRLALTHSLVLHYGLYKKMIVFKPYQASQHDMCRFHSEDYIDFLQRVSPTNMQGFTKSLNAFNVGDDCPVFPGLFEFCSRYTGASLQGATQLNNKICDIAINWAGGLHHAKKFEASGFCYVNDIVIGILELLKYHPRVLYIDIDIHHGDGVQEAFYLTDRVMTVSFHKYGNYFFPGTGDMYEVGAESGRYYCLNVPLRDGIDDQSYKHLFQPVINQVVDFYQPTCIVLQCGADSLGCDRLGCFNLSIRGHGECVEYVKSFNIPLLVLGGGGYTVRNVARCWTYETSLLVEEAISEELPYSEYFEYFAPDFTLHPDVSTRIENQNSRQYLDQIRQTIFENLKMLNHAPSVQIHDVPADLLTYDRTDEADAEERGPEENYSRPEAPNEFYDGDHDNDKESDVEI
# AI-2 QS modul = Vibrio harveyi AI-2 quorum sensing modulators, primary screen, JMH597 strain, luminescence/OD600 ratio; Vibrio harveyi JMH597 AI-2 luminescence/OD600 ratio, 9 h; active compounds read low; strain lacks LuxN and CqsS sensors; 0 = neutral-control median; activity change, % at 7.5 µM; 300,000 compounds, 0.4% hits; in the data active = activity change below about -75%, passing the limit was not always enough; inconclusive = no clear call, values can overlap the other calls;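 note: luminescence divided by OD600 gain over 9 h not by final OD600 alone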
# Efflux pump mplx = inhibitors of Candida efflux pumps in yeast, primary screen, S. cerevisiae, Nile Red, multiplex | inhibition, % at 10 µM | 330,000 compounds, 0.44% hits | S. cerevisiae Candida pump triplex | AID 485275, 2010;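 active = plate passing quality check with inhibition over a set limit, or well fluorescence over plate mean plus 4 SD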;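 note: Nile Red retained in pooled yeast measured as flow cytometry median fluorescence; 0% = buffer negative control and 100% = Enniatin B positive control; higher means more Nile Red kept so more efflux inhibition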
# T cruzi inh = inhibitors of intracellular T. cruzi growth, primary screen, luminescence, NIH3T3 host cells; T. cruzi beta-gal in NIH3T3, 90 h; inhibition, % (test concentration not listed); 300,000 compounds, 1.4% hits;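 active = mean inhibition across valid replicates above about 55%, limit read from the data; inconclusive = mean below that limit but half or more replicates reach it; inactive = mean below it, under half of replicates reach it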;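 note: signal also drops with host cell toxicity which is not excluded here; 0% = plate median of DMSO wells and 100% = zero luminescence signal; higher percent means less beta-gal luminescence so fewer parasites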
#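 System: NIH/3T3 fibroblasts plus reporter T. cruzi. Medium: DMEM plus 2% FBS. Probe or stimulus: 5000 reporter trypomastigotes per well. Compound: single 50 nL compound addition per well in DMSO. Incubation: co-culture of at least 90 h after 3 h attachment. Detection: GalScreen β-gal luminescence, detergent lysis, 60 min. Evaluation: parasite load inhibition, %.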
# Cmpd fluor yeast = compound fluorescence in yeast efflux pump counter-screen | 1,700 compounds, 4% hits | shares compounds with Efflux pump mplx | S. cerevisiae AD/pABC3, flow cytometry | fluorescence ratio to DMSO, % at 10 µM;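 active = fluorescence ratio to DMSO above its plate's cutoff, the plate mean ratio plus 5 SD, cut at about 210% in these data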;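 note: unstained yeast with no Nile Red so the signal is compound autofluorescence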
# Mdr1 pump inh = inhibitors of Candida albicans Mdr1 efflux, confirmation, flow cytometry, singleplex, Cherry Pick1 set | inhibition, % at 10 µM | S. cerevisiae AD/CaMDR1, Nile Red efflux | shares compounds with Efflux pump mplx | AID 588518, 2011 | 1,700 compounds, 1% hits; in the data active = inhibition above about 26%;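 note: 0% = DMSO vehicle and 100% = reference inhibitor; higher means more Nile Red retained so more efflux inhibition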
# CaCdr2 efflux inh = inhibitors of Candida albicans Cdr2 efflux pump, confirmation, S. cerevisiae AD/CaCDR2, flow cytometry, cherry pick 1, singleplex; 1,700 compounds, 4% hits; shares compounds with Efflux pump mplx; Nile Red retention; Nile Red retention ratio vs DMSO, % at 10 µM; AID 588520, 2011; in the data active = Nile Red retention ratio vs DMSO above about 190%;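 note: higher ratio means more blocking of Cdr2 efflux of the dye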
# Cdr1 pump inh = inhibitors of Candida albicans Cdr1 efflux pump, confirmation, S. cerevisiae AD/CaCDR1, flow cytometry, cherry pick 1, singleplex | shares compounds with Efflux pump mplx | Nile Red efflux | inhibition, % at 10 µM | 1,700 compounds, 1% hits | AID 588522, 2011;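 active = inhibition above the screen-wide mean plus twice its standard deviation, cut at about 32% in these data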
# Active calls of the source: *; ? = inconclusive; . = no result shown; + = active, no number. Most compounds without a hit are left out; they make up all but 2.2% or so of the library.
SMILES,PolyA inhibitor,HDAC3 inhib,AI-2 QS modul,Efflux pump mplx,T cruzi inh,Cmpd fluor yeast,Mdr1 pump inh,CaCdr2 efflux inh,Cdr1 pump inh
O=C(CN(C(=O)CCC(=O)Nc1nccs1)c1ccc2c(c1)OCO2)NCc1ccccc1,-14,-1,31,0,14,.,.,.,.
CSc1ncccc1C(=O)Nc1nnc(C2CC2)s1,17,2,2,0,-12,.,.,.,.
COc1ccc(C(=O)Oc2ccc(/C=N/Nc3ccc(Cl)c(C(=O)O)c3)cc2OC)cc1,5,6,60,0,-11,.,.,.,.
Cc1cccc(C)c1-n1c(SCC(=O)N2CC(=O)Nc3ccccc32)nc2ccccc2c1=O,11,2,-6,8.2*,12,102,0,125,95*
Cc1cc(O)c(Sc2ncn[nH]2)cc1NS(=O)(=O)c1ccc(Cl)cc1,.,6,.,0,.,103,0,96,0
Cc1ccc(Nc2nc(Cl)nc(NC(C)(C)C)n2)cc1,13,8,18,1.1*,26,172,1,100,0
COc1ccc(Nc2cc(C(=O)NCCCN3CCOCC3)c3ccccc3n2)c(OC)c1,16,3,15,0,-8,.,.,.,.
COc1ccccc1-c1nc(C#N)c(N2CCN(c3cccc(Cl)c3)CC2)o1,-10,-15,4,0,18,.,.,.,.
N#C/C(=C\c1ccc(O)c(O)c1)C(=O)Nc1cccc2ncccc12,11,3,34,1,-5,107,0,114,0
Cc1c(-c2cc(C(=O)O)no2)cnn1C,27,8,28,1,-13,.,.,.,.
COc1cc(C(=O)N2CCN(c3cc(Cl)ccc3Cl)CC2)cc(OC)c1OC,4,-3,17,0.6*,0,101,0,91,0
CCSc1cc(N2CCOCC2)nc(-c2ccccc2)n1,-16,3,3,0,12,103,0,97,0
COc1cc(CNCCCN2CCOCC2)ccc1OCC(=O)NC(C)(C)C,9,0,14,0,16,.,.,.,.
COc1cc2ccccc2cc1C(=O)OCC(=O)N(CC(C)C)c1c(N)n(Cc2ccccc2)c(=O)[nH]c1=O,3,-2,29,0,-5,.,.,.,.
O=C1c2ccccc2NC(c2cccc(O)c2)N1c1ccccc1 (configuration not stated),3,-20,23,0,16,.,.,.,.
Cc1nc(Nc2ccc(Cl)cc2)c2nnn(Cc3ccccc3)c2n1,0,-9,17,0,17,.,.,.,.
O=C(NCCCC1CCCC1)C1CCC(=O)N(Cc2ccc(Cl)cc2)C1 (configuration not stated),11,-1,17,6.4*,12,98,0,97,0
COc1ccc(-c2cc(C(=O)NCCN3CCOCC3)c3ccccc3n2)c(OC)c1,-7,-8,24,0,-6,86,-1,99,0
Cc1ccc(-n2nc3c(=O)n(CC(=O)NCc4cccs4)nc(C)c3c2C)cc1,7,-9,31,0,-6,99,0,105,0
CCN1CCCC1CNS(=O)(=O)c1cc(Br)cc2c1N(C(=O)C1CC1)CC2 (configuration not stated),2,-2,31,20*,2,103,0,97,0
O=C(COc1ccc(Br)cc1)Nc1nnc(C2CC2)s1,.,2,.,0,.,116,0,93,0
O=C(Nc1ccccc1F)c1ccc(C(=O)c2ccccc2)cc1,-18,0,17,0,4,.,.,.,.
COc1ccc(-n2ncc3c2CC(C)(C)CC3NC(=O)c2cn[nH]c2)cc1 (configuration not stated),12,5,4,0,-7,97,0,82,0
Cc1ccc(NC(=O)c2ccc([N+](=O)[O-])s2)cc1S(=O)(=O)N1CCOCC1,.,2,.,0,.,.,.,.,.
c1ccc(-c2nnsc2Sc2ccccn2)cc1,-25,5,25,0,-3,.,.,.,.
SMILES,PolyA inhibitor,HDAC3 inhib,AI-2 QS modul,Efflux pump mplx,T cruzi inh,Cmpd fluor yeast,Mdr1 pump inh,CaCdr2 efflux inh,Cdr1 pump inh
COc1ccc(C(=O)NCC(=O)OCC(=O)Nc2ncc(Cl)cc2Cl)cc1[N+](=O)[O-],.,0,.,0,.,.,.,.,.
CC(Oc1ccc(Br)cc1)C(=O)Nc1nnc(C2CC2)s1 (configuration not stated),?,-1,-7,0,-2,99,0,109,0
CCCOc1ccc(C(=O)Nc2ccc(NC(=O)c3cccs3)cc2)cc1,14,-6,19,1.7*,8,105,0,117,0
COc1ccc(OC)c(NC(=O)NNC(=O)c2cc3occc3[nH]2)c1,5,6,4,1.2*,20,100,0,101,0
Cc1ccc2c(c1)c(/C=C/c1cc[n+](C)cc1)c(C)n2C,-8,14,-3,25*,66*,+,32*,290*,16
O=C1c2oc3ccccc3c(=O)c2C(c2ccc(O)cc2)N1c1nccs1 (configuration not stated),-5,-11,17,0,-8,.,.,.,.
C=CCn1c(=O)c2ccccc2n2c(SCC(=O)Nc3sc(C)c(CC)c3C(=O)OCC)nnc12,-10,-3,17,0.5*,27,99,0,116,0
Nc1nonc1-n1nnc(C(=O)N/N=C/c2ccc(O)cc2)c1COc1ccc(F)cc1,-2,11,17,0,4,95,0,97,0
O=C(CN1C(=O)c2ccccc2S1(=O)=O)Nc1ccon1,?,2,-20,1.1*,-4,100,0,106,0
O=C(COC(=O)c1ccc(O)cc1O)NCCN1C(=O)CSC1=O,-6,-1,8,0,-2,100,0,97,0
COc1ccc(NC(=O)C2CCN(S(=O)(=O)c3cn(C)nc3C)CC2)cc1,-2,1,24,0,-22,.,.,.,.

# Compound activity from PubChem.
